Measured values reported in ChEMBL document CHEMBL1177761, “Click chemistry to probe Hsp90: Synthesis and evaluation of a series of triazole-containing novobiocin analogues” (Bioorg Med Chem Lett, 2010).
Values joined by “and” are separate entries in the source; they are usually repeats but may differ in a detail not shown here. Equal values may be shown once. Active and inactive are the calls of the source. The rule behind the calls is not given here.

What was measured:
[1] = system: MCF7; experiment: Antiproliferative activity against human MCF7 cells expressing ER; type: functional, cell-based
Outline: (§1)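 Growth inhibition was measured in the listed cell lines. IC50 is the compound concentration that inhibits cellular growth by 50%. Values are mean ± standard error from at least two separate experiments, each run in triplicate.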

[2] = system: SK-BR-3; experiment: Antiproliferative activity against human ER deficient SKBR3 cells over expressing HER2; type: functional, cell-based; outline: as §1
[3] = target: T1, Heat shock protein HSP90 (Homo sapiens) (UniProt P07900+P08238); experiment: Inhibition of Hsp90 in human MCF7 cells assessed as Her2 degradation by Western blot analysis; type: cell-based
[4] = target: T1, Heat shock protein HSP90 (Homo sapiens); experiment: Inhibition of Hsp90 in human MCF7 cells assessed as c-Raf degradation by Western blot analysis; type: cell-based
[5] = target: MCF-7 and SKBr-3 cells (Homo sapiens); experiment: Antiproliferative activity against human MCF7 and SKBr3 cells

Row | SMILES | IC50 [1] | IC50 [2] | inhibition [3] | inhibition [4] | IC50 [5]
1 | CO[C@@H]1[C@@H](O)[C@@H](O)[C@H](Oc2ccc3cc(-n4cc(-c5ccccc5)nn4)c(=O)oc3c2C)OC1(C)C | 64.4 µM | > 100 µM | – | – | –
2 | Cc1c(O)ccc2cc(-n3cc(/C=C/c4ccccc4)nn3)c(=O)oc12 | 33.7 µM | 33.9 µM | – | – | –
3 | COc1cccc(-c2cc(-c3cn(-c4cc5ccc(O[C@@H]6OC(C)(C)[C@H](OC)[C@@H](O)[C@H]6O)c(C)c5oc4=O)nn3)ccc2OC)c1 | 13.2 µM | 21.2 µM | – | – | –
4 | Cc1c(O)ccc2cc(-n3cc(-c4ccc(F)cc4F)nn3)c(=O)oc12 | 33.5 µM | 34.2 µM | – | – | –
5 | COc1cccc(-c2cc(-c3cn(-c4cc5ccc(OC(C)=O)c(C)c5oc4=O)nn3)ccc2OC)c1 | 42.4 µM | 50.8 µM | – | – | –
6 | COc1cccc(-c2cc(-c3cn(-c4cc5ccc(O)c(C)c5oc4=O)nn3)ccc2OC)c1 | 28 µM | 44.9 µM | – | – | –
7 | CO[C@@H]1[C@@H](O)[C@@H](C)[C@H](Oc2ccc3cc(NC(=O)c4c[nH]c5ccccc45)c(=O)oc3c2C)OC1(C)C | – | – | – | – | 5.3 µM and 12.2 µM
8 | COc1ccc(-c2cn(-c3cc4ccc(O)c(C)c4oc3=O)nn2)cc1 | > 100 µM | > 100 µM | – | – | –
9 | CC(=O)Oc1ccc2cc(-n3cc(-c4ccc(N(C)C)cc4)nn3)c(=O)oc2c1C | > 100 µM | > 100 µM | inactive | – | –
10 | Cc1c(O)ccc2cc(-n3cc(-c4cc5ccccc5[nH]4)nn3)c(=O)oc12 | 38.3 µM | 42.5 µM | – | – | –
11 | CO[C@@H]1[C@@H](OC(N)=O)[C@@H](O)[C@H](Oc2ccc3c(O)c(NC(=O)c4ccc(O)c(CC=C(C)C)c4)c(=O)oc3c2C)OC1(C)C [NOVOBIOCIN] | 481 µM | 475 µM | – | – | –
12 | Cc1ccc(-c2cn(-c3cc4ccc(O)c(C)c4oc3=O)nn2)cc1 | 23.2 µM | > 100 µM | – | – | –
13 | Cc1c(O)ccc2cc(-n3cc(-c4ccccc4)nn3)c(=O)oc12 | 25.2 µM | 39 µM | – | – | –
14 | Cc1c(O)ccc2cc(-n3cc(-c4ccc(N(C)C)cc4)nn3)c(=O)oc12 | > 100 µM | > 100 µM | – | – | –

The next lines start with the values.

Row | IC50 [1] | IC50 [2] | inhibition [3] | inhibition [4] | IC50 [5] | SMILES
15 | 7.45 µM | 6.52 µM | Dose-dependent effect | Dose-dependent effect | – | CC(=O)Oc1ccc2cc(-n3cc(-c4c[nH]c5ccccc45)nn3)c(=O)oc2c1C
16 | 40.8 µM | 76.4 µM | – | – | – | CC(=O)Oc1ccc2cc(-n3cc(-c4ccccc4)nn3)c(=O)oc2c1C
17 | > 100 µM | > 100 µM | – | – | – | CC(=O)Oc1ccc2cc(-n3cc(-c4ccc(F)cc4F)nn3)c(=O)oc2c1C
18 | 18.3 µM | 8.17 µM | – | – | – | CO[C@@H]1[C@@H](O)[C@@H](O)[C@H](Oc2ccc3cc(-n4cc(-c5c[nH]c6ccccc56)nn4)c(=O)oc3c2C)OC1(C)C
19 | > 100 µM | > 100 µM | – | – | – | COc1ccc(-c2cn(-c3cc4ccc(OC(C)=O)c(C)c4oc3=O)nn2)cc1
20 | 76.1 µM | 50.4 µM | – | – | – | CC(=O)Oc1ccc2cc(-n3cc(-c4cc5ccccc5[nH]4)nn3)c(=O)oc2c1C
21 | > 100 µM | 90.8 µM | – | – | – | CC(=O)Oc1ccc2cc(-n3cc(-c4ccc(C)cc4)nn3)c(=O)oc2c1C
22 | 28.5 µM | 65.1 µM | – | – | – | CC(=O)Oc1ccc2cc(-n3cc(/C=C/c4ccccc4)nn3)c(=O)oc2c1C
